From ChEMBL document CHEMBL3124866, “Small molecular antibacterial peptoid mimics: the simpler the better!” (J Med Chem, 2014)
Converted amounts (≈) assume the structure as drawn. The source made the active and inactive calls. No cut-off for these calls is given here. Residues, ends and D or L forms follow the SMILES beside them.

Key:
Pseudomonas aeruginosa [1] = test: Antibacterial activity against Pseudomonas aeruginosa ATCC 27853 after 24 hrs by broth microdilution assay; format: functional; details: ATCC 27853, 24 h
Enterococcus faecium [2] = test: Antibacterial activity against vancomycin-resistant Enterococcus faecium ATCC 51559 after 24 hrs by broth microdilution assay; format: functional; details: ATCC 51559, 24 h
In short: (§1)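 MIC by broth microdilution. Cultures were grown 6 h to ~10^9 cfu/mL, then diluted to 10^5 cfu/mL. Media: yeast-dextrose broth for MRSA, BHI for VRE, and beef extract/peptone nutrient broth for K. pneumoniae. Compounds were serially diluted in water, 50 µL added to 150 µL cells, and incubated 24 h at 37 °C. OD600 triplicates were sigmoid-fitted; MIC is the point where OD equals the no-bacteria control. Mean ± SEM of ≥2 experiments.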

Escherichia coli [3] = test: Antibacterial activity against Escherichia coli ATCC 25922 after 24 hrs by broth microdilution assay; format: functional; details: ATCC 25922, 24 h
Enterococcus faecium [4] = test: Antibacterial activity against Enterococcus faecium ATCC 29212 after 24 hrs by broth microdilution assay; details: ATCC 29212, 24 h
Staphylococcus aureus [5] = test: Antibacterial activity against Staphylococcus aureus ATCC 29213 after 24 hrs by broth microdilution assay; format: functional; details: ATCC 29213, 24 h
Staphylococcus aureus [6] = test: Antibacterial activity against methicillin-resistant Staphylococcus aureus ATCC 33591 after 24 hrs by broth microdilution assay; format: functional; details: ATCC 33591, 24 h; in short: as §1
Klebsiella pneumoniae = test: Antibacterial activity against beta-lactam-resistant Klebsiella pneumoniae ATCC 700603 after 24 hrs by broth microdilution assay; format: functional; details: ATCC 700603, 24 h; in short: as §1
Escherichia coli [7] = test: Antibacterial activity against drug-sensitive Escherichia coli MTCC 443 assessed as merging of dead bacteria with each other at 10 X MIC after 2 hrs by field-emission scanning electron microscopic analysis; format: functional, organism-based
In short: (§2)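 Cells grown 6 h (E. coli in LB, S. aureus in yeast-dextrose broth) were resuspended at 10^6 cells/mL in nutrient media pH 7.4. They were treated at 10× MIC at 37 °C for 2 h with 250 rpm shaking, beside an untreated control. Cells were pelleted, dehydrated through a 30–100% ethanol series and dried on silicon wafer. S. aureus was sputter-coated; E. coli was imaged uncoated by FESEM.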

Escherichia coli [8] = test: Antibacterial activity against drug-sensitive Escherichia coli MTCC 443 assessed as outer cytoplasmic membrane permeabilization at MIC measured up to 10 mins by N-phenylnaphthylamine dye-based fluorescence assay; format: functional, organism-based
In short: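 Mid-log E. coli (6 h, 10^8 cells/mL) were washed and resuspended in 5 mM glucose/5 mM HEPES pH 7.2 with 10 µM NPN. Compound was added in water. Outer membrane uptake of NPN was followed as fluorescence increase (ex 350 nm, em 420 nm) for 10 min.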

[9] = Therapeutic index, ratio of HC50 for human erythrocytes to MIC for drug-sensitive Pseudomonas aeruginosa ATCC 4676; details: read-out: TI
Staphylococcus aureus [10] = test: Antibacterial activity against drug-sensitive Staphylococcus aureus MTCC 737 assessed as formation of blebs and holes at 10 X MIC after 2 hrs by field-emission scanning electron microscopic analysis; format: functional, organism-based; in short: as §2
Staphylococcus aureus [11] = test: Antibacterial activity against drug-sensitive Staphylococcus aureus MTCC 737 after 24 hrs by broth microdilution assay; format: functional; details: MTCC 737, 24 h
In short: (§3)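 Bacteria grown 6 h to ~10^9 cfu/mL and diluted to 10^5 cfu/mL in nutrient media. Growth media were LB (E. coli), yeast-dextrose broth (S. aureus, P. aeruginosa) and BHI (E. faecium). Compound was serially diluted in water and added 1:3 to bacteria, then incubated 37 °C for 24 h with OD600 read-out. Triplicate ODs were sigmoid-fitted; MIC was taken where OD matched the no-bacteria control. At least two independent experiments.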

Pseudomonas aeruginosa [12] = test: Antibacterial activity against drug-sensitive Pseudomonas aeruginosa ATCC 4676 after 24 hrs by broth microdilution assay; format: functional; details: ATCC 4676, 24 h; in short: as §3
Staphylococcus aureus [13] = test: Antibacterial activity against drug-sensitive Staphylococcus aureus MTCC 737 assessed as inner cytoplasmic membrane permeabilization at MIC measured up to 10 mins by propidium iodide staining-based fluorescence assay; format: functional, organism-based
In short: (§4)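 Mid-log S. aureus were harvested, washed and resuspended in 5 mM HEPES/5 mM glucose pH 7.2 containing 15 µM propidium iodide. Compound was added and PI uptake followed as fluorescence increase (ex 535 nm, em 617 nm) for 10 min.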

Escherichia coli [14] = test: Antibacterial activity against drug-sensitive Escherichia coli MTCC 443 at MIC measured […] by DiSC3(5) dye-based fluorimetric analysis; format: functional, organism-based
In short: (§5)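 Mid-log cells were washed and resuspended at 10^8 cfu/mL in 5 mM glucose, 5 mM HEPES and 100 mM KCl (1:1:1). They were loaded with 2 µM DiSC3(5) for 10 min (S. aureus) or 20 min (P. aeruginosa, E. coli), then stabilized 2 min at room temperature. Compound was added and depolarization read as fluorescence increase (ex 622 nm, em 670 nm) over 10 min.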

Staphylococcus aureus [15] = test: Antibacterial activity against drug-sensitive Staphylococcus aureus MTCC 737 assessed as cytoplasmic membrane depolarization at MIC measured up to 12 mins by DiSC3(5) dye-based fluorimetric analysis; format: functional, organism-based; in short: as §5
[16] = Stability of the compound assessed as trypsin (unknown origin)-mediated drug degradation at 1 mg/ml up to 24 hrs by LC-MS analysis; format: ADME; details: human
In short: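 Compound at 1 mg/mL (solution before mixing) was incubated with trypsin in 0.1 M NH4HCO3 at 37 °C. Aliquots were taken from 0 min to 24 h, diluted with water and analyzed by LC-MS for new products and total ion current. A no-trypsin control was sampled at 0 and 24 h.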

Staphylococcus aureus [17] = test: Bactericidal activity against drug-sensitive Staphylococcus aureus MTCC 737 at 2 X MIC after 24 hrs by time-kill assay; format: functional, organism-based
In short: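 S. aureus at ~1.8×10^6 CFU/mL in fresh media was exposed at MIC and 2× MIC. Samples were taken at 0, 1, 2, 3, 6 and 24 h and serially diluted 10-fold in 0.9% saline. They were plated on yeast-dextrose agar at 37 °C overnight, and colonies were counted as log10 CFU/mL.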

Enterococcus faecium [18] = test: Antibacterial activity against drug-sensitive Enterococcus faecium ATCC 19634 after 24 hrs by broth microdilution assay; format: functional; details: ATCC 19634, 24 h; in short: as §3
[19] = Retention time of the compound by HPLC analysis; format: physicochemical
Escherichia coli [20] = test: Antibacterial activity against drug-sensitive Escherichia coli MTCC 443 assessed as disruption of cell membrane at 10 X MIC after 2 hrs by field-emission scanning electron microscopic analysis; format: functional, organism-based; in short: as §2
Staphylococcus aureus [21] = test: Antibacterial activity against drug-sensitive Staphylococcus aureus MTCC 737 preincubated for 3 hrs in 50% human plasma measured after 24 hrs by broth microdilution assay; format: functional; details: MTCC 737, Plasma
In short: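 Plasma was separated by centrifuging fresh human blood. Compound at 1600 µg/mL in 50% plasma was preincubated at 37 °C for 0, 3 or 6 h. Two-fold dilutions were added 1:3 to S. aureus at 10^5 cfu/mL and incubated 37 °C for 24 h. MIC was read by OD as in the broth assay.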

Escherichia coli [22] = test: Antibacterial activity against drug-sensitive Escherichia coli MTCC 443 after 24 hrs by broth microdilution assay; format: functional; details: MTCC 443, 24 h; in short: as §3
[23] = Hemolytic activity in human erythrocytes after 1 hr by spectrophotometric analysis; format: ADME, cell-based, Erythrocyte
In short: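 Heparinized fresh human erythrocytes at 5 vol% in PBS pH 7.4 were mixed 3:1 with serially diluted compound and held 1 h at 37 °C. Plates were centrifuged and supernatant A540 read. Hemolysis was scaled between an untreated control and a Triton X-100 (100% lysis) control. HC50 is the mean of at least two independent triplicate experiments.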

Staphylococcus aureus [24] = test: Antibacterial activity against drug-sensitive Staphylococcus aureus MTCC 737 assessed as change in cell membrane morphology at 10 X MIC after 1.5 hrs by SYTO and propidium iodide staining-based fluorescence microscopic analysis; format: functional, organism-based
In short: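 Suspension at 10^9 cells/mL was treated at 10× MIC for 1.5 h, beside an untreated control. Cells were pelleted, resuspended in PBS and mixed with a probe mix of 3.0 µM SYTO 9 and 15.0 µM PI. After 15 min in the dark, cells were examined by fluorescence microscopy.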

Staphylococcus aureus [25] = test: Bactericidal activity against methicillin-resistant Staphylococcus aureus ATCC 33591 at 3 X MIC after 6 hrs by time-kill assay; format: functional, organism-based
In short: (§6)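 Time-kill: MRSA (~1.8×10^6 CFU/mL in fresh media) exposed at 37 °C to compound at 1×, 3× or 6× MIC. Aliquots taken at 0, 1, 2, 3, 6 and 24 h, 10-fold serially diluted in 0.9% saline, plated on yeast-dextrose agar, incubated overnight at 37 °C. Colonies counted, expressed as log10 CFU/mL.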

Escherichia coli [26] = test: Ratio of MSI-78 MIC to compound MIC for Escherichia coli; format: functional
Staphylococcus aureus [27] = test: Antibacterial activity against drug-sensitive Staphylococcus aureus MTCC 737 assessed as inner cytoplasmic membrane permeabilization at 2 X MIC to 4 X MIC measured up to 10 mins by propidium iodide staining-based fluorescence assay; format: functional, organism-based; in short: as §4
Pseudomonas aeruginosa [28] = test: Antibacterial activity against drug-sensitive Pseudomonas aeruginosa ATCC 4676 at MIC to 2 X MIC measured […] by DiSC3(5) dye-based fluorimetric analysis; format: functional, organism-based; in short: as §5
Staphylococcus aureus [29] = test: Antibacterial activity against drug-sensitive Staphylococcus aureus MTCC 737 assessed as cytoplasmic membrane depolarization at MIC to 4 X MIC measured […] by DiSC3(5) dye-based fluorimetric analysis; format: functional, organism-based; in short: as §5
Staphylococcus aureus [30] = test: Bactericidal activity against methicillin-resistant Staphylococcus aureus ATCC 33591 at 6 X MIC after 1 hr by time-kill assay; format: functional; in short: as §6

SMILES	MIC (Enterococcus faecium [2]) [µg/mL]	MIC (Staphylococcus aureus [6]) [µg/mL]	MIC (Klebsiella pneumoniae) [µg/mL]	Activity (Escherichia coli [7])	selectivity ratio [9]	Activity (Staphylococcus aureus [10])	MIC (Staphylococcus aureus [11]) [µg/mL]	MIC (Pseudomonas aeruginosa [12]) [µg/mL]	MIC (Enterococcus faecium [18]) [µg/mL]	Retention_time [19] [min]	Activity (Escherichia coli [20])	MIC (Escherichia coli [22]) [µg/mL]	HC50 at 1 h [23] [µg/mL]	Activity (Staphylococcus aureus [24])	further results
CC[C@H](C)[C@H](NC(=O)CN)C(=O)NCC(=O)N[C@@H](CCCCN)C(=O)N[C@@H](Cc1ccccc1)C(=O)N[C@@H](CC(C)C)C(=O)N[C@@H](CCCCN)C(=O)N[C@@H](CCCCN)C(=O)N[C@@H](C)C(=O)N[C@@H](CCCCN)C(=O)N[C@@H](CCCCN)C(=O)N[C@@H](Cc1ccccc1)C(=O)NCC(=O)N[C@@H](CCCCN)C(=O)N[C@@H](C)C(=O)N[C@@H](Cc1ccccc1)C(=O)N[C@H](C(=O)N[C@@H](CCCCN)C(=O)N[C@H](C(=O)N[C@@H](CC(C)C)C(=O)N[C@@H](CCCCN)C(=O)N[C@@H](CCCCN)C(N)=O)[C@@H](C)CC)C(C)C [PEXIGANAN] (H-GIGKFLKKAKKFGKAFVKILKK-NH2)	8 (≈ 3.23 µM)	16 (≈ 6.46 µM)	8 (≈ 3.23 µM)												MIC (Pseudomonas aeruginosa [1]): 8 µg/mL (≈ 3.23 µM); MIC (Escherichia coli [3]): 16 µg/mL (≈ 6.46 µM); MIC (Enterococcus faecium [4]): 64 µg/mL (≈ 25.8 µM); MIC (Staphylococcus aureus [5]): 8 µg/mL (≈ 3.23 µM)
CCCCCCN(Cc1cccc2ccccc12)C(=O)[C@@H](N)CCCCN.O=C(O)C(F)(F)F.O=C(O)C(F)(F)F	54	65	100	Active	50	Active	20	11	34	11.8	Active	25	508	Active	Activity (Escherichia coli [8]): Active; Activity (Staphylococcus aureus [13]): Active; Activity (Escherichia coli [14]): Active; Activity (Staphylococcus aureus [15]): Active; Stability [16]: Stable; Activity (Staphylococcus aureus [17]): Active; MIC (Staphylococcus aureus [21]): 30 µg/mL
CCCCCCN(Cc1c2ccccc2c(Cl)c2ccccc12)C(=O)[C@@H](N)CCCCN.O=C(O)C(F)(F)F.O=C(O)C(F)(F)F	5.2	2.8	16	Active	50	Active	2.4	1.6	3.3	13.6	Active	3.5	82	Active	Activity (Staphylococcus aureus [25]): Active; Ratio (Escherichia coli [26]): 5; Activity (Staphylococcus aureus [27]): Active; Activity (Pseudomonas aeruginosa [28]): Active; Activity (Staphylococcus aureus [29]): Active; log10CFU/ml (Staphylococcus aureus [30]): 6
